Measurements reported in ChEMBL document CHEMBL1129647, “Targeting delavirdine/atevirdine resistant HIV-1: identification of (alkylamino)piperidine-containing bis(heteroaryl)piperazines as broad spectrum HIV-1 reverse transcriptase inhibitors” (J Med Chem, 1996).

Legend:
[1] = biological target: Human immunodeficiency virus type 1 reverse transcriptase (Human immunodeficiency virus 1, UniProt Q72547)
[2] = biological target: Human immunodeficiency virus type 1 reverse transcriptase (Human immunodeficiency virus 1, UniProt Q72547, P236L)
[3] = biological target: Human immunodeficiency virus type 1 reverse transcriptase (Human immunodeficiency virus 1, UniProt Q72547, Y181C)
[4] = Bioavailability at an iv dose of 15.6 mg/Kg and po dose of 31.2 mg/Kg; assay type: ADME, organism-based; settings: rat, in vivo, read-out: Bioavailabiility
In short: (§1)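 Male Sprague-Dawley rats, fasted, dosed iv and po in a crossover design with a 1 week washout between treatments (N = 3). Compound was given as a solution in propylene glycol/water (80/20, v/v) acidified with a molar excess of methanesulfonic acid. Values are the iv clearance and the absolute oral bioavailability.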

[5] = Clearance at an iv dose of 15.6 mg/Kg and po dose of 31.2 mg/Kg; assay type: ADME, organism-based; settings: rat, in vivo
In short: as §1

[6] = tested on: Human immunodeficiency virus 1; test: Concentration required to inhibit P24 production by 90% against L-697661 of HIV-1 IIIB (Y181C); assay type: functional
[7] = tested on: Human immunodeficiency virus 1; test: Concentration required to inhibit P24 production by 90% against U-90,152 of HIV-1 MF (P236L); assay type: functional
[8] = Clearance at an iv dose of 15 mg/Kg and po dose of 30 mg/Kg; assay type: ADME, organism-based; settings: rat, in vivo
In short: as §1

[9] = tested on: Human immunodeficiency virus 1; test: Concentration required to inhibit P24 production by 90% against U-90,152 of HIV-1 IIIB (L100I, M230L); assay type: functional
[10] = Bioavailability (dose 15 mg/kg i.v. and 30 mg/kg p.o.); assay type: ADME, organism-based; settings: rat, in vivo, po
In short: as §1

Row | Structure (SMILES) | IC50 [1] | IC50 [2] | IC50 [3] | bioavailability [4] | clearance [5] | IC90 [6] | IC90 [7] | clearance [8] | IC90 [9] | bioavailability [10]
1 | CC(C)Nc1ccc(Cl)nc1N(C)C1CCN(C(=O)c2cc3cc(NS(C)(=O)=O)ccc3[nH]2)CC1 | 360 nM | 1700 nM | 2130 nM | – | – | – | – | – | – | –
2 | CC(C)Nc1ccnnc1N(C)C1CCN(C(=O)c2cc3cc(NS(C)(=O)=O)ccc3[nH]2)CC1 | 740 nM | 4560 nM | 1310 nM | 0% | 40 mL/min/kg | – | – | – | – | –
3 | CN(c1ncccc1NC1CC1)C1CCN(C(=O)c2cc3cc(NS(C)(=O)=O)ccc3[nH]2)CC1 | 90 nM | 210 nM | 280 nM | – | – | 4400 nM | > 10000 nM | – | – | –
4 | CCNc1cccnc1N(CC)C1CCN(C(=O)c2cc3cc(NS(=O)(=O)C(C)C)ccc3[nH]2)CC1 | 450 nM | 330 nM | 660 nM | – | – | – | – | – | – | –
5 | CCN(c1nc(F)ccc1NC(C)(C)C)C1CCN(C(=O)c2cc3cc(NS(C)(=O)=O)ccc3[nH]2)CC1 | 730 nM | 1050 nM | 1060 nM | – | – | < 30 nM | 220 nM | 27 mL/min/kg | 120 nM | 17.1%
6 | CCC(C)(C)Nc1cccnc1N(C)C1CCN(C(=O)c2cc3cc(NS(C)(=O)=O)ccc3[nH]2)CC1 | 350 nM | 3330 nM | 530 nM | – | – | – | – | – | – | –
7 | CCNc1cccnc1N(CC)C1CCN(C(=O)c2cc3cc(NS(=O)(=O)N4CCN(C)CC4)ccc3[nH]2)CC1 | 240 nM | 440 nM | 1110 nM | – | – | – | – | – | – | –
8 | CN(c1ncccc1NC1(C)CC1)C1CCN(C(=O)c2cc3cc(NS(C)(=O)=O)ccc3[nH]2)CC1 | 160 nM | 1450 nM | 370 nM | – | – | 2300 nM | > 300 nM | – | – | –
9 | CCCN(c1ncccc1NC(C)(C)C)C1CCN(C(=O)c2cc3cc(NS(C)(=O)=O)ccc3[nH]2)CC1 | 480 nM | 1450 nM | 2480 nM | – | – | 30 nM | 320 nM | – | 110 nM | –
10 | CCN(c1ncccc1NC(C)(C)C)C1CCN(C(=O)c2cc3cc(NC(=O)N4CCN(C)CC4)ccc3[nH]2)CC1 | 220 nM | 370 nM | 610 nM | – | – | 50 nM | 160 nM | 61 mL/min/kg | 160 nM | 35.1%
11 | CCCN(c1ncccc1NCC)C1CCN(C(=O)c2cc3cc(NS(C)(=O)=O)ccc3[nH]2)CC1 | 150 nM | 520 nM | 950 nM | – | – | – | – | – | – | –
12 | CCN(c1ncccc1NC(C)(C)C)C1CCN(C(=O)c2cc3cc(NS(=O)(=O)N4CCN(C)CC4)ccc3[nH]2)CC1 | 790 nM | 1250 nM | 1830 nM | – | – | < 30 nM | 340 nM | 73.7 mL/min/kg | 140 nM | 32%
13 | CCCNc1cccnc1N(CC)C1CCN(C(=O)c2cc3cc(NS(C)(=O)=O)ccc3[nH]2)CC1 | 130 nM | 280 nM | 450 nM | – | – | 140 nM | 400 nM | – | – | –
14 | CCNc1cccnc1N(CC)C1CCN(C(=O)c2cc3cc(NS(C)(=O)=O)ccc3[nH]2)CC1 | 460 nM | 540 nM | 880 nM | – | – | 180 nM | 310 nM | 66.6 mL/min/kg | 80 nM | 2.8%
15 | CCN(c1nc(F)ccc1NC(C)C)C1CCN(C(=O)c2cc3cc(NS(C)(=O)=O)ccc3[nH]2)CC1 | 460 nM | 540 nM | 880 nM | – | – | 140 nM | 300 nM | – | 110 nM | –
16 | CCNc1cccnc1N(CC)C1CCN(C(=O)c2cc3cc(NC(=O)N4CCN(C)CC4)ccc3[nH]2)CC1 | 140 nM | 240 nM | 1230 nM | – | – | – | – | – | – | –
